Here are results for five compounds from ChEMBL document CHEMBL1151898 (J Nat Prod, 2009).

The target of data set [1] is T1, Xanthine dehydrogenase/oxidase (Bos taurus, UniProt P80457). Briefly: Activity at bovine xanthine oxidase at 10 uM. As to conditions: cattle.
Data set [2] addresses T1, Xanthine dehydrogenase/oxidase. Briefly: Activity at bovine xanthine oxidase at 25 uM. To be noted: cattle.
The target is the same in data set [3]. Briefly: Activity at bovine xanthine oxidase at 50 uM. To be noted: cattle.
Data set [4] has the same target. Put plainly: Activity at bovine xanthine oxidase at 25 uM preincubated for 10 mins. As to conditions: cattle.
The target is the same in data set [5]. Put plainly: Ratio of kcat to km for bovine xanthine oxidase at 10 uM. As to conditions: cattle.
Data set [6] has the same target. Briefly: Ratio of kcat to km for bovine xanthine oxidase at 25 uM. As to conditions: cattle.
For data set [7] the target is unchanged. Put plainly: Ratio of kcat to km for bovine xanthine oxidase at 50 uM. To be noted: cattle.
The target is the same in data set [8]. Briefly: Ratio of kcat to km for bovine xanthine oxidase at 25 uM preincubated for 10 mins. To be noted: cattle.
For data set [9] the target is unchanged. Briefly: Inhibition of bovine xanthine oxidase assessed as reduction of cytochrome c at 10 uM. As to conditions: cattle.
Data set [10] has the same target. Put plainly: Inhibition of bovine xanthine oxidase assessed as reduction of cytochrome c at 50 uM. To be noted: cattle.
Data set [11] shares this target. Briefly: Inhibition of bovine xanthine oxidase assessed as reduction of cytochrome c at 25 uM preincubated for 10 mins. To be noted: cattle.
Data set [12] shares this target. Briefly: Inhibition of bovine xanthine oxidase assessed as reduction in free enzyme turnover at 10 uM relative to control. As to conditions: cattle.
Data set [13] shares this target. Put plainly: Inhibition of bovine xanthine oxidase assessed as reduction in free enzyme turnover at 50 uM relative to control. To be noted: cattle.
For data set [14] the target is unchanged. Put plainly: Inhibition of bovine xanthine oxidase assessed as reduction of cytochrome c. Also on record: concentration or dose not given beside the values. To be noted: cattle.
Data set [15] has the same target. Put plainly: Inhibition of bovine xanthine oxidase assessed as reduction in free enzyme turnover at 50 uM relative to control. To be noted: cattle.
Data set [16] shares this target. Briefly: Inhibition of bovine xanthine oxidase assessed as reduction in xanthine turnover at 10 uM. To be noted: cattle.
For data set [17] the target is unchanged. Put plainly: Inhibition of bovine xanthine oxidase assessed as reduction in xanthine turnover at 50 uM. As to conditions: cattle.
Data set [18] shares this target. Put plainly: Inhibition of bovine xanthine oxidase.
The target is the same in data set [19]. Put plainly: Inhibition of bovine xanthine oxidase assessed as reduction in xanthine turnover at 25 uM. To be noted: cattle.
Data set [20] shares this target. Put plainly: Ratio of kcat to km for bovine xanthine oxidase at 25 uM preincubated for 10 mins relative to control. As to conditions: cattle.
Data set [21] shares this target. Put plainly: Inhibition of bovine xanthine oxidase assessed as decrease in production of superoxide at 50 uM relative to control. To be noted: cattle. The procedure, abridged: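 Superoxide followed indirectly by cytochrome c reduction. A550 monitored (Δε550 = 19.6 mM−1cm−1), initial rates vs no-inhibitor control. 25°C, 0.1 M MOPS, 0.2 mM EDTA, 0.1 M KCl, pH 7.4.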

Bounds are passed on as bounds.

T1 sequence (P80457 whole entry): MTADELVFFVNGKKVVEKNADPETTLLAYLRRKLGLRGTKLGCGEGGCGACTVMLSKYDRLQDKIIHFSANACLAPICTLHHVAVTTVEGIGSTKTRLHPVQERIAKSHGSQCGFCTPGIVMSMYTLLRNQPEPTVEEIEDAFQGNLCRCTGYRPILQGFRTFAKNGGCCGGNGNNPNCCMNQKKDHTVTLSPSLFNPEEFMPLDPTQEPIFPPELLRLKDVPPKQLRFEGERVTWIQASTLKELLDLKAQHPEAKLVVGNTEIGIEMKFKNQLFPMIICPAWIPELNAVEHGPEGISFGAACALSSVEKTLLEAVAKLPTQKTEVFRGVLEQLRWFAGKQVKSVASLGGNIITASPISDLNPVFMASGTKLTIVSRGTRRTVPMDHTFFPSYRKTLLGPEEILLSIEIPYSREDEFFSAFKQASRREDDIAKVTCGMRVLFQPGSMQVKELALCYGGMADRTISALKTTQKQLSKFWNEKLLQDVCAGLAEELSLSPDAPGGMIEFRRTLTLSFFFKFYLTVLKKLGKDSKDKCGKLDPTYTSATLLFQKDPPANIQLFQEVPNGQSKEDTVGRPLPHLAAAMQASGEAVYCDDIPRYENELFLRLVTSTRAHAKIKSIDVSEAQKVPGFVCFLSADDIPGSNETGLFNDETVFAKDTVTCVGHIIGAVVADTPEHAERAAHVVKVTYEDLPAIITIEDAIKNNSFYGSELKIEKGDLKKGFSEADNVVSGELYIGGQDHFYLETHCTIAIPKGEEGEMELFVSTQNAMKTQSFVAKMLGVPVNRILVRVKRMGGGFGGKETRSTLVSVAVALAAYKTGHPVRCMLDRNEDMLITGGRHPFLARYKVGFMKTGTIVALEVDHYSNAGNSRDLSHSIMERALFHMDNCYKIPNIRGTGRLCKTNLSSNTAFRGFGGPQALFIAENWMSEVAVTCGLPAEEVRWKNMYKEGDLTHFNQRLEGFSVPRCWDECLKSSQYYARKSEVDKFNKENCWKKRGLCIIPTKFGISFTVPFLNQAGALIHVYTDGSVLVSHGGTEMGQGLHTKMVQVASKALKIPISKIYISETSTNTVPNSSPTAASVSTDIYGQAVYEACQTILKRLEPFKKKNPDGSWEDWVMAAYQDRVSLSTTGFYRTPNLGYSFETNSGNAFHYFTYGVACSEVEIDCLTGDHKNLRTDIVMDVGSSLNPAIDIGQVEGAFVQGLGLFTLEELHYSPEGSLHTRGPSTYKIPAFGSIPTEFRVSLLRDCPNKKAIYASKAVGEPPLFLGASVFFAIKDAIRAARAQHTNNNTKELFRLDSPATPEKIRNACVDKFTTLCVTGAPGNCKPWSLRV

In the case of `O=c1c(O)c(-c2ccc(O)c(O)c2)oc2cc(O)cc(O)c12` [QUERCETIN], the Kcat worked out at 3.8 s⁻¹ in [1], 1.9 s⁻¹ in data set [2], 12.4 s⁻¹ in [3] and 8.1 s⁻¹ in data set [4]. Moreover, the Kcat/Km in data set [5] was 1.6e+06 M⁻¹ s⁻¹; in data set [6] it was 10000 M⁻¹ s⁻¹; in data set [7], 20000 M⁻¹ s⁻¹; in data set [8], 50000 M⁻¹ s⁻¹. The Activity in data set [9] is 140 nM/s; in data set [10], 80 nM/s; in [11], 110 nM/s; in data set [14] it was 100 nM/s. In addition, the results for the “fold change (FC)” value in data set [12], in data set [13] and in data set [15] were 20, 170 and 170, respectively.
In the case of `Oc1ncnc2[nH]ncc12` [ALLOPURINOL], the Kcat in [1] is 5.9 s⁻¹; in data set [2], 11.8 s⁻¹; in data set [3], 4.3 s⁻¹; in data set [4], 1.3 s⁻¹. The Kcat/Km in [5] was found to be 320000 M⁻¹ s⁻¹; in data set [6] it was 150000 M⁻¹ s⁻¹; in [7], 110000 M⁻¹ s⁻¹; in [8], 7000 M⁻¹ s⁻¹. Moreover, the Activity in data set [9] was 140 nM/s; in [10], 120 nM/s; in [11] it was 28 nM/s; in [14], 140 nM/s.
As a reminder, the inhibition is the drop in the measured response relative to a control, in per cent. Turning to `COc1cc(/C=C/C(=O)CC(=O)/C=C/c2ccc(O)c(OC)c2)ccc1O` [CURCUMIN], the Kcat was determined as 2.6 s⁻¹ in data set [1], 4.3 s⁻¹ in [2], 5 s⁻¹ in data set [3] and 6.5 s⁻¹ in data set [4]. For the same compound, the Kcat/Km in data set [5] was 4.8e+06 M⁻¹ s⁻¹; in data set [6], 6.5e+06 M⁻¹ s⁻¹; in data set [7], 5.1e+06 M⁻¹ s⁻¹; in [8] it was 3.9e+06 M⁻¹ s⁻¹. In addition, the Activity is listed as 160 nM/s in data set [9], 150 nM/s in data set [10], 150 nM/s in [11] and 150 nM/s in data set [14]. For the same compound, in data set [16], the inhibition at 10 µM is 60%. Besides, in data set [17], the inhibition at 50 µM was more than 80%.
The Ki is the equilibrium dissociation constant of an inhibitor or competing ligand from its target. Regarding `O=c1cc(-c2ccc(O)c(O)c2)oc2cc(O)cc(O)c12` [LUTEOLIN], the Kcat was found to be 6.2 s⁻¹ in data set [1], 4.5 s⁻¹ in [2], 12.2 s⁻¹ in data set [3] and 3.8 s⁻¹ in data set [4]. Moreover, the Kcat/Km in data set [5] is 200000 M⁻¹ s⁻¹; in data set [6], 30000 M⁻¹ s⁻¹; in [7], 20000 M⁻¹ s⁻¹; in [8], 50000 M⁻¹ s⁻¹. Also, in [18], the affinity, expressed as Ki, was 1900 nM. In addition, the Activity in data set [9] is recorded as 100 nM/s; in data set [10], 71 nM/s; in data set [11], 110 nM/s; in data set [14] it was 82 nM/s.
Turning to `COc1cc(C2Oc3cc([C@H]4Oc5cc(O)cc(O)c5C(=O)[C@@H]4O)ccc3OC2CO)ccc1O` (stereo partly specified) [SILIBININ], the Kcat in [1] was determined as 5.8 s⁻¹; in data set [2], 13.3 s⁻¹; in data set [3] it was 4 s⁻¹; in data set [4] it was 6.9 s⁻¹. Also, the Kcat/Km amounted to 140000 M⁻¹ s⁻¹ in data set [5], 130000 M⁻¹ s⁻¹ in [6], 110000 M⁻¹ s⁻¹ in [7] and 70000 M⁻¹ s⁻¹ in data set [8]. Moreover, the Activity in data set [9] is recorded as 160 nM/s; in data set [10] it was 140 nM/s; in [11] it was 120 nM/s; in data set [14], 150 nM/s. The inhibition at 10 µM in data set [16] amounted to 50%. Besides, in data set [19], the inhibition at 25 µM is 50%. Besides, the results for the inhibition at 50 µM in data set [17] and in data set [21] were 50% and 20%, respectively. For the same compound, in data set [20], the “fold change (FC)” value turned out to be 80.
